Source: PubChem BioAssay (Broad Institute)
FGF22 binding = binders of recombinant human FGF22 by thermal shift | Q9HCT0 | SYPRO orange fluorescence; percent of sucrose octasulfate shift, DMSO zero | activity (Tm shift, normalised), % at 9.99 µM | 1.5% of 340,000 active;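 active = mean Tm shift, scaled 0 neutral to 100 positive control, at about 1.3% or above, every replicate too, limit read from the data; inconclusive = no clear call, values can overlap the other calls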
Target sequence (Q9HCT0 whole entry, looked up): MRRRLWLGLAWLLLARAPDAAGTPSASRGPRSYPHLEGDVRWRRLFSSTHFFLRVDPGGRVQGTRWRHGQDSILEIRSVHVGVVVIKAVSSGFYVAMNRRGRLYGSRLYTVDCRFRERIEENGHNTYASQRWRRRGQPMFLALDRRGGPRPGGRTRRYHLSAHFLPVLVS
XiGFP reactiv = activators of X-chromosome reactivation in mouse fibroblasts; XiGFP mouse fibroblasts, % GFP-positive cells imaging, 3 d; cells co-treated with 5-aza-dC sensitizer; scaled so ellipticine positive control = 100%; activation, % at 7.58 µM; 0.055% of 360,000 active;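 active = mean normalized replicate activation at least 10% and every replicate at or above 10%; inconclusive = only one of the two criteria met; inactive = mean below 10% and not all replicates reach 10%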;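 note: 0% = median of on-plate neutral control wells and 100% = ellipticine 6 µM median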
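System: XiGFP fibroblasts, SV40-immortalized. Medium: DMEM plus 5-aza-dC sensitizer. Doses: single point. Timing: 3 d treatment, 15 min room-temperature fixation. Control set: ellipticine 6 µM.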
Statin myotox sup = suppressors of simvastatin-induced myotoxicity in C2C12 myotubes; AID 602340; ATP luminescence, 48 h; scaled: DMSO 0, geranylgeraniol control 100; 0.78% of 330,000 active; rescue of ATP level, % at 7.49 µM;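 active = mean ATP rescue above about 67%, or every replicate alone reaching that limit, limit read from the data, passing the limit was not always enough; inconclusive = no clear call, values can overlap the other calls; inactive = mean under the limit and some replicate under it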;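 note: myotubes were challenged with 10 µM simvastatin during compound exposure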
DENV2 CPE = inhibitors of DENV2 cytopathic effect. 1.7% of 350,000 active. CPE inhibition, % at 9.99 µM. DENV2-infected cells, cytopathic effect rescue, plate reader; in the data active = CPE inhibition above about 20%, passing the limit was not always enough; inconclusive = no clear call, values can overlap the other calls; tested in BHK-21 cells;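 note: 0% = median of neutral control wells and 100% = median of positive control wells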
PglD inh = blocks C. jejuni PglD acetyltransferase activity. purified PglD enzyme, DTNB colorimetric CoA detection. inhibition, % at 12.5 µM. 0.098% of 360,000 active. AID 602405; in the data active = inhibition above about 16%, passing the limit was not always enough; inconclusive = no clear call, values can overlap the other calls
E-sel inducer = induces E-selectin expression in human endothelial cells; P16581; HUVEC E-selectin immunofluorescence imaging; normalized: neutral wells 0, TNF-alpha wells 100; activation, % at 7.58 µM; 0.37% of 260,000 active;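 active = mean E-selectin-positive cell signal at least 10% of the positive control, reached in at least 60% of replicates, without over 20% cell loss; inconclusive = no rule given, readout overlaps actives, possibly toxicity-flagged; inactive = the rest, including those meeting only one limit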
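Read-out basis: % PE-positive cells; Test system: HUVEC primary endothelial cells; Technique: immunofluorescence imaging; Dosing: single-point compound dose.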
* marks the source's active call; other numbers are inactive results; ? = inconclusive; · = not tested or not shown; ! = a repeat was not active. The list is not random: actives were taken first. Their share in the collection is about 3.3%.

SMILES | FGF22 binding | XiGFP reactiv | Statin myotox sup | DENV2 CPE | PglD inh | E-sel inducer
CCCCN1CC(COCc2ccccc2)Oc2cccc(N3CCCC3)c2S1(=O)=O (configuration not stated) | 43* | 0 | -4 | 3 | -6 | 0
Cc1cc(C)n(-c2ccc(C(=O)Nc3ccc4c(c3)OCCO4)cc2)n1 | · | · | -33 | · | -7 | ·
Cc1ccc(-c2cnc3c(c2)C(=O)N([C@H](C)CO)C[C@H](C)[C@@H](CN(C)C(=O)Cc2ccncc2)O3)cc1 | 0 | 0 | -3 | 27* | 7 | 0
COCC(=O)Nc1ccc2c(c1)OC[C@@H](C)N(C(=O)COC)C[C@@H](C)[C@@H](OC)CN(C)C2=O | 0 | 0 | -3 | 0 | -1 | 0
CS(=O)(=O)N1CC2(C1)[C@H](c1ccccc1)[C@@H](CO)N2Cc1ccccn1 | 0 | 0 | · | -5 | · | 0
Cc1ccc(S(=O)(=O)N(C)C[C@@H]2OCCCC[C@H](C)Oc3ccc(NS(C)(=O)=O)cc3C(=O)N([C@H](C)CO)C[C@@H]2C)cc1 | 0 | 0 | · | 57* | 3 | 0
CCN1CCN(c2ncnc3c2cnn3-c2ccccc2)CC1 | 0 | 0 | · | 4 | -1 | 0
Cc1noc(C)c1S(=O)(=O)Nc1ccc2c(c1)C(=O)N([C@@H](C)CO)C[C@@H](C)[C@@H](CN(C)S(=O)(=O)c1ccc(Cl)cc1)OCCCC[C@H](C)O2 | -1 | 0 | 140* | -1 | -1 | ·
COc1ccc(S(=O)(=O)Nc2cccc3c2O[C@H](CN(C)S(=O)(=O)c2ccc(OC)cc2)[C@H](C)CN([C@H](C)CO)C3=O)cc1 | -1 | 0 | · | · | · | 0
COc1ccc(S(=O)(=O)Nc2ccc3c(c2)C(=O)N([C@H](C)CO)C[C@H](C)[C@H](CN(C)C(=O)CCCN(C)C)OCCCC[C@H](C)O3)cc1 | 0 | -1 | 28 | 22* | 1 | 0
COCC(=O)Nc1ccc2c(c1)OC[C@@H](C)N(Cc1ccccc1F)C[C@H](C)[C@@H](OC)CN(C)C2=O | 0 | 0 | · | -9 | · | 0
CCOC(=O)CN(C(=O)CSc1nnc2c(n1)[nH]c1ccccc12)c1ccccc1 | · | · | 6 | · | -6 | ·
Cc1cc(C(=O)CN2C(=O)NC(C)(c3ccc(F)c(F)c3)C2=O)c(C)n1C1CC1 (configuration not stated) | 0 | 0 | -30 | · | 0 | 0
C[C@H]1CN([C@@H](C)CO)C(=O)CCCn2cc(nn2)CO[C@@H]1CN(C)C(=O)Nc1ccc(F)cc1 | 0 | 0 | 2 | 44*! | 2 | 0
O=C(C[C@@H]1C=C[C@@H](NC(=O)c2ccncc2)[C@H](CO)O1)NCc1ccncn1 | · | 0 | · | -9 | · | 0
COc1ccc(CN(C)C[C@H]2Oc3c(NC(=O)Nc4ccc(C(F)(F)F)cc4)cccc3C(=O)N([C@H](C)CO)C[C@@H]2C)cc1 | 0 | · | -14 | 8 | 8 | ·
C[C@H](CO)N1C[C@H](C)[C@@H](CN(C)C(=O)Nc2ccccc2)OCCCC[C@H](C)Oc2ccc(NS(C)(=O)=O)cc2C1=O | 0 | 0 | · | 1 | -3 | 0
O=C(NC1=NCCS1)c1cc(-c2ccc(-c3ccccc3)cc2)nc2ccccc12 | 43* | 0 | · | -2 | · | 0
O=C(C[C@H]1CC[C@H](NC(=O)Cc2cccnc2)[C@H](CO)O1)NCc1ccc2c(c1)OCO2 | 0 | 0 | 8 | ? | -1 | 0
Cc1ccc(S(=O)(=O)N(C)[C@H]2C[C@H]3c4cc(-c5ccc6c(c5)OCO6)ccc4CCN3C[C@H]2[C@H](C)O)cc1 | 0 | 0 | · | 32* | · | 1
CO[C@H]1CN(C)C(=O)c2ccc(NS(=O)(=O)C3CCCCC3)cc2OC[C@H](C)NC[C@@H]1C | 0 | 0 | · | -3 | · | 0
C[C@H]1CCCCO[C@H](CN(C)C(=O)Nc2cccc3ccccc23)[C@@H](C)CN([C@@H](C)CO)C(=O)c2cc(NS(=O)(=O)c3ccc(F)cc3)ccc2O1 | · | 0 | · | 26* | 1 | 0
C[C@H]1COC[C@@H](C/C=C/c2ccccc2)N1c1ccccc1 | 43* | 0 | 2 | 10 | 5 | 0
COc1ccccc1NC(=O)N1C[C@@H]2[C@H](c3ccccc31)[C@@H](CO)N2C(C)=O | -1 | 0 | -7 | 44* | 2 | 0
C[C@H]1CN([C@@H](C)CO)C(=O)c2cccc(NS(=O)(=O)c3ccc(Cl)cc3)c2O[C@@H]1CN(C)Cc1ccccc1 | 0 | 0 | -7 | -9 | 2 | 0
SMILES | FGF22 binding | XiGFP reactiv | Statin myotox sup | DENV2 CPE | PglD inh | E-sel inducer
CCCNC(=O)Nc1ccc2c(c1)C(=O)N(C)[C@@H]1CC[C@H](CC(=O)NC)O[C@@H]1CO2 | 0 | 0 | 16 | 3 | -1 | 0
COCCCN(Cc1ccco1)C(=O)Cn1ncc2c([nH]c3ccccc32)c1=O | 0 | 0 | -10 | 25* | -1 | ·
C[C@@H]1CCCCO[C@@H](CN(C)S(=O)(=O)c2ccc(F)cc2)[C@H](C)CN([C@H](C)CO)C(=O)c2cc(NC(=O)Nc3ccc4c(c3)OCO4)ccc2O1 | 0 | 0 | · | 24* | -2 | 0
CNC[C@@H]1OCc2ccccc2-c2ccccc2C(=O)N([C@@H](C)CO)C[C@@H]1C | 0 | 0 | -5 | 33*! | -3 | 0
Cc1ccc(S(=O)(=O)NNC(=O)c2snnc2C)cc1 | · | · | 128* | · | -1 | ·
Cc1cc(C)n(-c2ccc(NC(=O)C3CCCCN3C(=O)c3ccoc3)cc2)n1 (configuration not stated) | 0 | 0 | -2 | 36* | -2 | 0
COC(=O)CC/C(=N/Nc1ccc(Cl)c(Cl)c1)C(=O)OC | 43* | 0 | · | 14 | · | -1
O=S(=O)(N[C@H]1CC[C@H](CCn2cc(-c3cccc(F)c3)nn2)O[C@H]1CO)c1ccc(Cl)cc1 | 0 | 0 | 0 | 6 | 4 | -1
S=C(Nc1ccc(Nc2ccccc2)cc1)N1CCN(c2ncccn2)CC1 | 43* | 0 | · | 1 | · | 0
FC(F)c1nnc2c(Cl)cc(C(F)(F)F)cn12 | 44* | 0 | · | · | · | ·
Cc1ccc(S(=O)(=O)N(C)C[C@H]2Oc3ccc(N(C)C)cc3C(=O)N([C@H](C)CO)C[C@@H]2C)cc1 | 0 | 0 | 3 | 17 | -2 | -15
C[C@H](CO)N1C[C@H](C)[C@H](CN(C)C(=O)Nc2ccc3c(c2)OCO3)Oc2ccc(NC(=O)Cn3cnnn3)cc2CC1=O | 0 | 0 | 38 | 42* | 1 | -1
Cc1noc(C)c1NC(=O)N(C)C[C@H]1OCCCC[C@H](C)Oc2ccc(N(C)C)cc2C(=O)N([C@H](C)CO)C[C@@H]1C | 0 | 0 | 4 | 12 | 0 | 0
CC(=O)N(c1ccccc1C)C1CCCC1 | 0 | 0 | -3 | -5 | 1 | ·
COC(=O)CCCCCCC(=O)Nc1ccc(C2OC(CSc3nc4ccccc4s3)CC(c3ccccc3)O2)cc1 (configuration not stated) | 0 | · | · | -1 | 5 | ·
CN(Cc1ccon1)Cc1cn[nH]c1-c1ccc(-c2ccccc2)cc1 | 43* | 0 | · | · | · | ·
CC(C)c1ccc(/C=N/NC(=O)c2cccc(Cl)c2)cc1 | · | 0 | · | · | · | ·
O=C(CN1CCOCC1)NCC[C@@H]1CC[C@H](NC(=O)c2ccc3c(c2)OCO3)[C@@H](CO)O1 | 0 | 0 | -1 | 22* | 0 | 0
